What was measured:
[1] = Binding affinity to Ebola virus glycoprotein assessed as dissociation constant incubated for 20 to 30 mins by microscale thermophoresis; set-up: species or system Ebolavirus
How it was run: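 EBOV glycoprotein amine-labelled with RED-NHS dye, 2.5 nM final in 10 mM MES pH 5.0, 150 mM NaCl, 170 mM sodium malonate pH 5.2, plus 0.05% Tween 20 and 10 mM BME. 16-point 2-fold series from 250 μM to 7.629 nM, 2.5% DMSO final. Incubated 20–30 min. MST run at 20% excitation, high power, 23.0 °C, in quadruplicate. Kd from mass-action fit of Fnorm, with aggregated or outlier traces removed.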

[2] = system: Ebolavirus; test: Antiviral activity against Ebolavirus infected in human HeLa cells assessed as reduction in viral replication incubated for 48 hrs by luminescence based assay; format: functional, organism-based; settings: Orthoebolavirus

C[C@H]1[C@H](OC(=O)CCC(=O)O)O[C@@H]2O[C@@]3(C)CC[C@H]4[C@H](C)CC[C@@H]1[C@@]24OO3 [ARTESUNATE]
Kd [1]: Not Active

NC(=O)c1nc(F)cnc1O [FAVIPIRAVIR]
Kd [1]: Not Active

COc1ccc2nc3cc(Cl)ccc3c(Nc3cc(CN4CCCC4)c(O)c(CN4CCCC4)c3)c2n1 [PYRONARIDINE]
Kd ([1]; read-out: Kd): 7340 nM | IC50 [2]: 820 to 1300 nM

CCN(CC)CCCC(C)Nc1c2ccc(Cl)cc2nc2ccc(OC)cc12 (centres undefined) [QUINACRINE]
Kd ([1]; read-out: Kd): 7550 nM | IC50 [2]: 1050 to 1480 nM

CCN(CC)CCOc1ccc2c(c1)C(=O)c1cc(OCCN(CC)CC)ccc1-2 [TILORONE]
Kd ([1]; read-out: Kd): 731 nM | IC50 [2]: 1140 to 1480 nM

CN(C)CCOc1ccc(/C(=C(/CCCl)c2ccccc2)c2ccccc2)cc1 [TOREMIFENE]
Kd ([1]; read-out: Kd): 24800 nM
